In assay [1] the target is Somatostatin receptor type 2 (Homo sapiens, UniProt P30874). As to the kind of experiment: Antagonistic activity towards sst2 receptor in GH4C1 cells a concentration of 1-2 x 10e6/mL incubated for 20 minutes. Type of assay: functional, cell-based, GH4-C1. In short, it runs like this:
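GH4C1 pituitary cells (1–2×10⁶/mL) exposed to compound dose-titrations with 100 nM VIP plus 10 nM somatostatin 14, 20 min at 37 °C. cAMP content read against cAMP standards in adenylyl cyclase activation plates. Antagonism scored as a cAMP rise over VIP+somatostatin control wells. Values from single experiments or means of 2–4 replicate experiments.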

Assay [2] has as its target Somatostatin receptor type 2 (Sus scrofa). Description: Inhibitory concentration towards binding of sst2 receptor using [125I]somatostatin as radioligand in Neuro2A cells.

Where a SMILES comes first, the peptide text is derived from it. [ ]: non-standard residue; d: D form. The star is where a group is joined. Phe(3-F) = N[C@@H](Cc1cccc(F)c1)C(=O)O; Tos = Cc1ccc(S(=O)(=O)*)cc1

What is called IC50 is the concentration needed to halve the response being measured. Read a low IC50 as greater potency.

Chain of Somatostatin receptor type 2 (P30874 whole entry): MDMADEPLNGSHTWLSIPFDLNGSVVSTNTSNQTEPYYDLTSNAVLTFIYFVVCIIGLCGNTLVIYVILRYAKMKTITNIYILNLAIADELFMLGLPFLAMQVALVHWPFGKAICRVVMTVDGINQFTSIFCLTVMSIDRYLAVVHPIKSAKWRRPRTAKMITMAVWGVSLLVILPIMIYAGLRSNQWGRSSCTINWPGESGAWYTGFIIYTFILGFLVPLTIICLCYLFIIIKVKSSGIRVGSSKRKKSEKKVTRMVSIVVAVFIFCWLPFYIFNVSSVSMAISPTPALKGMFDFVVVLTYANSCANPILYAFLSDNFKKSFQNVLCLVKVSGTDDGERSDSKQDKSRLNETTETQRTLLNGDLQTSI

On to `CC(C)(C)OC(=O)[C@H](CCCCN)NC(=O)[C@H](Cc1c[nH]c2ccccc12)NC(=O)c1ccc(-c2ccccc2)cc1`, for which the figures for the IC50 in assay [1] and in assay [2] were 1200 nM and 85 nM, respectively.

As for `CC(C)(C)OC(=O)[C@H](CCCCN)NC(=O)[C@@H](Cc1c[nH]c2ccccc12)NC(=O)N1CCN(S(=O)(=O)c2ccccc2)CC1`, the IC50 was determined as 29 nM in assay [1] and 2.9 nM in assay [2].

In the case of `CC(C)(C)OC(=O)[C@H](CCCCN)NC(=O)[C@@H](Cc1c[nH]c2ccccc12)NC(=O)C1CCN(S(=O)(=O)c2ccccc2)CC1`, the IC50 in assay [1] worked out at 120 nM; in assay [2] it was 3.2 nM.

Regarding `CC(C)(C)C1N[C@H](C(=O)NC(Cc2cccc3ccccc23)C(N)=O)CSSC[C@@H](NC(=O)C(N)Cc2cccc(F)c2)C(=O)NC(Cc2cccnc2)C(=O)N[C@@H](Cc2c[nH]c3ccccc23)C(=O)N[C@@H](CCCCN)C1=O` (stereo partly drawn), the values for the IC50 in assay [1] (gh4-c1) and in assay [2] (neuro2a) were 270 nM and 4.1 nM, respectively.

On to `Cc1ccc(S(=O)(=O)N2CCN(C(=O)N[C@H](Cc3c[nH]c4ccccc34)C(=O)N[C@@H](CCCCN)C(=O)OC(C)(C)C)CC2)cc1`, for which the values for the IC50 in assay [1] and in assay [2] were 7700 nM and 9.2 nM, respectively.

With `CC(C)(C)OC(=O)[C@H](CCCCN)NC(=O)[C@@H](Cc1c[nH]c2ccccc12)NC(=O)N1CCN(C(=O)c2ccccc2)CC1`, the IC50 in assay [1] amounted to 1600 nM; in assay [2], 6.9 nM.

With `CC(C)(C)OC(=O)[C@H](CCCCN)NC(=O)[C@@H](Cc1c[nH]c2ccccc12)NC(=O)N1CCC(n2c(=O)[nH]c3ccccc32)CC1`, the figures for the IC50 in assay [1] and in assay [2] were 6.5 nM and 0.26 nM, respectively.

Take `Cc1ccc(C(=O)N2CCN(C(=O)N[C@H](Cc3c[nH]c4ccccc34)C(=O)N[C@@H](CCCCN)C(=O)OC(C)(C)C)CC2)cc1`: the IC50 is 67 nM in assay [1] and 4.4 nM in assay [2].

On to `COC(=O)[C@H](CCCN=C(N)N)NC(=O)[C@H](Cc1cccc(F)c1)NS(=O)(=O)c1ccc(C)cc1` (Tos-[Phe(3-F)]-Arg-OMe), for which the values for the concentration for half-maximal inhibition (IC50) in assay [1] and in assay [2] were 6500 nM and over 2000 nM, respectively.

Source of the values: ChEMBL document CHEMBL1133812, “Small molecule somatostatin receptor subtype-2 antagonists” (Bioorg Med Chem Lett, 2001).
